Activity calls are given as the source filed them. The calls are words filed in the database; no cut-off is given here.
How the values were obtained:
NCI-H1299 = assay: Anticancer activity against human H1299 cells at 0.03 to 30 uM by sulforhodamine B assay; format: functional, cell-based
Method in brief: (§1)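 Sulforhodamine B viability assay on lung cancer cells exposed to a range of compound concentrations for 3 days. Untreated reference: DMSO-treated cells set as 100. Values are mean ± SD of quadruplicate wells.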

NCI-H460 = assay: Anticancer activity against human H460 cells at 0.03 to 30 uM by sulforhodamine B assay; format: functional, cell-based; method in brief: as §1
Intestine = assay: Drug level in intestine of Balb/c mouse xenografted with human Calu3 cells assessed as aldehyde metabolite level at 60 mg/kg, iv using compound formulated in Solutol HS15 and ethyl alcohol measured after 24 hrs by HPLC/MS method; format: ADME, organism-based, Calu-3; parameters: dose 60 mg/kg, route intravenous; conditions: in vivo
Method in brief: (§2)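 Nude mice bearing subcutaneous Calu3 xenografts, 1 mouse per treatment group. Organs and tumor were taken 24 h later and kept at −80°C, then homogenized in methanol (50 mg/ml) on ice. Homogenate was extracted with acetonitrile containing 0.2% formic acid plus an internal standard, centrifuged, and the supernatant analyzed by HPLC/MS.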

[1] = Stability in stock solution with Solutol HS15 and ethyl alcohol solvent at room temperature by HPLC method; format: physicochemical
Method in brief: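 Stock solutions were made by dissolving compound in 75% (w/v) Solutol HS15 in ethanol (about 20% v/v ethanol). Final concentrations were 8 mg/ml for prodrug and 5 mg/ml for parent. Stocks were stored at 4°C or room temperature; aliquots were frozen at −20°C before HPLC.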

[2] = Half life in Balb/c mouse at 25 mg/kg, iv using compound formulated in Solutol HS15 and ethyl alcohol by HPLC/MS method; format: ADME, organism-based; parameters: dose 25 mg/kg, route intravenous; conditions: in vivo
Method in brief: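 Balb/c mice received 25 mg/kg by tail vein in Solutol HS15/ethanol vehicle. Blood was drawn from the tail vein at 0, 1, 2, 3.5, 7 and 24 h, 3 mice per time point, into lithium-heparin tubes. Plasma (50 µl) was precipitated with 150 µl acetonitrile containing 0.2% formic acid and internal standard, iced 15 min, centrifuged, and the supernatant analyzed by HPLC/MS for parent and released drug.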

Mus musculus [3] = assay: Toxicity in Balb/c mouse assessed as mortality at 150 mg/kg, ip dosed daily for 3 days using compound formulated in Solutol HS15 and ethyl alcohol measured on day 5; format: organism-based; parameters: dose 150 mg/kg, route intraperitoneal; conditions: in vivo, 72 h
[4] = Stability in powder form at 4 degC to 37 degC after 1 to 14 days by HPLC method; format: physicochemical
Method in brief: (§3)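 Powders were kept at 4°C, room temperature (21°C) or 37°C and sampled for up to 90 days. Each aliquot was dissolved in DMSO, diluted with 9 volumes acetonitrile, and analyzed by HPLC for purity.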

Mus musculus [5] = assay: Toxicity in Balb/c mouse assessed as serum ALT level at 150 mg/kg, ip dosed daily for 3 days using compound formulated in Solutol HS15 and ethyl alcohol measured on day 6; format: organism-based; parameters: dose 150 mg/kg, route intraperitoneal; conditions: in vivo, 72 h
[6] = Drug level in intestine of Balb/c mouse xenografted with human Calu3 cells at 60 mg/kg, iv using compound formulated in Solutol HS15 and ethyl alcohol measured after 24 hrs by HPLC/MS method; format: ADME, organism-based, Calu-3; parameters: dose 60 mg/kg, route intravenous; conditions: read-out: Drug uptake; method in brief: as §2
[7] = Stability in powder form in non-evacuated chambers at 37 degC after 1 to 14 days by HPLC method; format: physicochemical; method in brief: as §3
Mus musculus [8] = assay: Toxicity in Balb/c mouse assessed as mortality level at 300 mg/kg, ip using compound formulated in Solutol HS15 and ethyl alcohol measured after 3 days; format: organism-based; parameters: dose 300 mg/kg, route intraperitoneal; conditions: in vivo, 72 h
Method in brief: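 Acute toxicity: 3 Balb/c mice (7–8 weeks) per group, given i.p. 300 mg/kg on day 1 and again on day 2. Deaths were recorded by day; survivors were followed for 2 weeks.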

Calu-3 = assay: Anticancer activity against human Calu3 cells at 0.03 to 30 uM by sulforhodamine B assay; format: functional, cell-based; method in brief: as §1
[9] = Drug level in tumor of Balb/c mouse xenografted with human Calu3 cells at 60 mg/kg, iv using compound formulated in Solutol HS15 and ethyl alcohol measured after 24 hrs by HPLC/MS method; format: ADME, organism-based, Neoplasm, Calu-3; parameters: dose 60 mg/kg, route intravenous; conditions: read-out: Drug uptake; method in brief: as §2
[10] = Stability in injectable solution with Solutol HS15 and ethyl alcohol and 0.9% NaCl assessed as drug hydrolysis within 7 hrs at 37 degC by HPLC method; format: physicochemical; conditions: read-out: Drug degradation
Mus musculus [11] = assay: Toxicity in Balb/c mouse assessed as serum AST level at 25 mg/kg, ip dosed daily for 8 days using compound formulated in Solutol HS15 and ethyl alcohol; conditions: in vivo, 192 h
[12] = Stability in powder form in non-evacuated chambers at 37 degC after 14 days by HPLC method; format: physicochemical; conditions: read-out: Stability; method in brief: as §3
Mus musculus [13] = assay: Toxicity in Balb/c mouse assessed as serum AST level at 150 mg/kg, ip dosed daily for 3 days using compound formulated in Solutol HS15 and ethyl alcohol measured on day 6; format: organism-based; parameters: dose 150 mg/kg, route intraperitoneal; conditions: in vivo, 72 h
Mus musculus [14] = assay: Toxicity in Balb/c mouse assessed as serum ALP level at 25 mg/kg, ip dosed daily for 8 days using compound formulated in Solutol HS15 and ethyl alcohol measured on day 6; format: organism-based; parameters: dose 25 mg/kg, route intraperitoneal; conditions: in vivo, 192 h
Kidney = assay: Drug level in kidney of Balb/c mouse xenografted with human Calu3 cells assessed as aldehyde metabolite level at 60 mg/kg, iv using compound formulated in Solutol HS15 and ethyl alcohol measured after 24 hrs by HPLC/MS method; format: ADME, organism-based, Calu-3; parameters: dose 60 mg/kg, route intravenous; conditions: in vivo; method in brief: as §2
Mus musculus [15] = assay: Toxicity in Balb/c mouse assessed as histopathological changes in liver at 150 mg/kg, ip dosed once using compound formulated in Solutol HS15 and ethyl alcohol measured after 48 hrs; conditions: in vivo
Spleen = assay: Drug level in spleen of Balb/c mouse xenografted with human Calu3 cells assessed as aldehyde metabolite level at 60 mg/kg, iv using compound formulated in Solutol HS15 and ethyl alcohol measured after 24 hrs by HPLC/MS method; format: ADME, organism-based, Calu-3; parameters: dose 60 mg/kg, route intravenous; conditions: in vivo; method in brief: as §2
Liver = assay: Drug level in liver of Balb/c mouse xenografted with human Calu3 cells assessed as aldehyde metabolite level at 60 mg/kg, iv using compound formulated in Solutol HS15 and ethyl alcohol measured after 24 hrs by HPLC/MS method; format: ADME, organism-based, Calu-3; parameters: dose 60 mg/kg, route intravenous; conditions: in vivo; method in brief: as §2
Mus musculus [16] = assay: Toxicity in Balb/c mouse assessed as changes in blood cell parameters at 150 mg/kg, ip dosed daily for 3 days using compound formulated in Solutol HS15 and ethyl alcohol measured after 48 hrs; format: organism-based; parameters: dose 150 mg/kg, route intraperitoneal; conditions: in vivo
Mus musculus [17] = assay: Toxicity in Balb/c mouse assessed as serum ALP level at 150 mg/kg, ip dosed daily for 3 days using compound formulated in Solutol HS15 and ethyl alcohol measured on day 6; format: organism-based; parameters: dose 150 mg/kg, route intraperitoneal; conditions: in vivo, 72 h
Lung = assay: Drug level in lung of Balb/c mouse xenografted with human Calu3 cells assessed as aldehyde metabolite level at 60 mg/kg, iv using compound formulated in Solutol HS15 and ethyl alcohol measured after 24 hrs by HPLC/MS method; format: ADME, organism-based, Calu-3; parameters: dose 60 mg/kg, route intravenous; conditions: in vivo; method in brief: as §2
Mus musculus [18] = assay: Toxicity in Balb/c mouse assessed as serum ALT level at 25 mg/kg, ip dosed daily for 8 days using compound formulated in Solutol HS15 and ethyl alcohol measured on day 6; format: organism-based; parameters: dose 25 mg/kg, route intraperitoneal; conditions: in vivo, 192 h
[19] = Drug level in lung of Balb/c mouse xenografted with human Calu3 cells at 60 mg/kg, iv using compound formulated in Solutol HS15 and ethyl alcohol measured after 24 hrs by HPLC/MS method; format: ADME, organism-based, Calu-3; parameters: dose 60 mg/kg, route intravenous; conditions: read-out: Drug uptake; method in brief: as §2
[20] = Stability in injectable solution with Solutol HS15 and ethyl alcohol and 0.9% NaCl assessed as drug hydrolysis within 7 hrs at room temperature by HPLC method; format: physicochemical; conditions: 7 h
NCI-H157 = assay: Anticancer activity against human NCI-H157 cells at 0.03 to 30 uM by sulforhodamine B assay; format: functional, cell-based; method in brief: as §1
Tumour = assay: Drug level in tumor of Balb/c mouse xenografted with human Calu3 cells assessed as aldehyde metabolite level at 60 mg/kg, iv using compound formulated in Solutol HS15 and ethyl alcohol measured after 24 hrs by HPLC/MS method; format: ADME, organism-based, Neoplasm, Calu-3; parameters: dose 60 mg/kg, route intravenous; conditions: in vivo; method in brief: as §2

## OCc1cn(Cc2cccc(Cl)c2)c2ccccc12
NCI-H1299
  Activity: inactive
NCI-H460
  Activity: Active
Intestine
  Drug uptake: 30.1 µg/g
[1]
  Stability: 1 weeks
[2]
  half-life: 30 min
Mus musculus [3]
  Activity: Toxic
[4]
  Stability: Stable
Mus musculus [5]
  Activity: 1936 U/L
[6]
  concentration at 24 h: 14300 ng/g
[7]
  Stability: Unstable
Mus musculus [8]
  Activity: Toxic
Calu-3
  Activity: Active
[9]
  concentration at 24 h: 4200 ng/g
[10]
  degraded at 7 h: > 20%
Mus musculus [11]
  Activity: 206.7 U/L
[12]
  remaining at 336 h: < 5%
Mus musculus [13]
  Activity: 4045 U/L
Mus musculus [14]
  Activity: 44 U/L
Kidney
  Drug uptake: 31 µg/g
Mus musculus [15]
  Activity: Toxic
Spleen
  Drug uptake: 19.9 µg/g
Liver
  Drug uptake: 25 µg/g
Mus musculus [16]
  Activity: Non-toxic
Mus musculus [17]
  Activity: 3 U/L
Lung
  Drug uptake: 34.3 µg/g
Mus musculus [18]
  Activity: 80.3 U/L
[19]
  concentration at 24 h: 4200 ng/g
[20]
  Stability: Stable
NCI-H157
  Activity: Active
Tumour
  Drug uptake: 1.7 µg/g
